Experimental data reported in ChEMBL document CHEMBL1821682, “Synthesis of new 2'-deoxy-2'-fluoro-4'-azido nucleoside analogues as potent anti-HIV agents” (Eur J Med Chem, 2011).

Legend:
[1] = test system: Human immunodeficiency virus 1; assay: Antiviral activity against vesicular stomatitis virus G-pseudotyped Human immunodeficiency virus 1 NL4-3 infected in human MT2 cells assessed as inhibition of viral replication after 48 hrs by luciferase activity reporter gene assay; format: functional, organism-based
Procedure, shortened: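 Pseudovirus made by Ca3(PO4)2 co-transfection of 293 cells with env-deficient pNL4-3.luc.R−E− and VSV-G plasmid; supernatant harvested 48 h, 0.45 μm filtered. MT-2 cells (1.2×10⁵/well) pre-incubated with compound 15 min, then infected; solvent-only control. After 48 h cells lysed and luciferase measured; EC50 from dose-dependent inhibition, averaged from at least two experiments.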

[2] = test system: Human immunodeficiency virus 1; assay: Antiviral activity against NRTI-resistant Human immunodeficiency virus 1 4755-5 harboring reverse transcriptase M41L, D67N, L210W, T215Y, M184V, T69D, E44D and V118I mutant infected in human TZM-bl cells assessed as reduction in relative luminescence units after 48 hrs by luciferase reporter gene assay; format: functional, organism-based; conditions: Human immunodeficiency virus 1, 4755-5, TZM-bl
Procedure, shortened: (§1)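 Panel of eleven NRTI-resistant strains from the NIH Reagent Program plus wild-type NL4-3; highest concentration tested 40,000 nM. EC50 = concentration inhibiting HIV by 50%, averaged from at least two separate experiments.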

HepG2 = assay: Cytotoxicity activity against human HepG2 by CellTiter-Glo luminescent cell viability assay; format: cell-based
Procedure, shortened: (§2)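 CellTiter-Glo luminescent viability assay quantifying ATP in metabolically active cells; PBMC were PHA-activated. Highest concentration tested 140 μM. IC50 = concentration inhibiting cell growth by 50%, averaged from at least three separate experiments.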

[3] = test system: Human immunodeficiency virus 1; assay: Antiviral activity against NRTI-resistant Human immunodeficiency virus 1 7324-4 harboring reverse transcriptase M41L, K70R, T215F and K219E mutant infected in human TZM-bl cells assessed as reduction in relative luminescence units after 48 hrs by luciferase reporter gene assay; format: functional, organism-based; conditions: Human immunodeficiency virus 1, 7324-4, TZM-bl; procedure, shortened: as §1
[4] = test system: Human immunodeficiency virus 1; assay: Antiviral activity against NRTI-resistant Human immunodeficiency virus 1 7295-1 harboring reverse transcriptase D67N, K70R, T215F, K219Q, M184V and T69N mutant infected in human TZM-bl cells assessed as reduction in relative luminescence units after 48 hrs by luciferase reporter gene assay; format: functional, organism-based; conditions: Human immunodeficiency virus 1, 7295-1, TZM-bl; procedure, shortened: as §1
[5] = test system: Human immunodeficiency virus 1; assay: Antiviral activity against NNRTI-resistant Human immunodeficiency virus 1 RTMDR infected in human TZM-bl cells assessed as reduction in relative luminescence units after 48 hrs by luciferase reporter gene assay; format: functional, organism-based
[6] = Cytotoxicity activity against human ACH2 by CellTiter-Glo luminescent cell viability assay; conditions: ACH-2; procedure, shortened: as §2
[7] = test system: Human immunodeficiency virus 1; assay: Antiviral activity against NRTI-resistant Human immunodeficiency virus 1 29129-2 harboring reverse transcriptase M41L, D67N, L210W, T215Y and M184V mutant infected in human TZM-bl cells assessed as reduction in relative luminescence units after 48 hrs by luciferase reporter gene assay; format: functional, organism-based; conditions: Human immunodeficiency virus 1, 29129-2, TZM-bl; procedure, shortened: as §1
[8] = test system: Human immunodeficiency virus 1; assay: Antiviral activity against NRTI-resistant Human immunodeficiency virus 1 56252-1 harboring reverse transcriptase K70R, V75I, F77L, F116Y, Q151M and K65R mutant infected in human TZM-bl cells assessed as reduction in relative luminescence units after 48 hrs by luciferase reporter gene assay; format: functional, organism-based; conditions: Human immunodeficiency virus 1, 56252-1, TZM-bl; procedure, shortened: as §1
[9] = test system: Human immunodeficiency virus 1; assay: Antiviral activity against NRTI-resistant Human immunodeficiency virus 1 7303-3 harboring reverse transcriptase M41L, D67N, L210W, T215Y, T69D, E44D and V118I mutant infected in human TZM-bl cells assessed as reduction in relative luminescence units after 48 hrs by luciferase reporter gene assay; format: functional, organism-based; conditions: Human immunodeficiency virus 1, 7303-3, TZM-bl; procedure, shortened: as §1
[10] = test system: Human immunodeficiency virus 1; assay: Antiviral activity against NRTI-resistant Human immunodeficiency virus 1 6463-13 harboring reverse transcriptase M41L, D67N, L210W, T215Y, M184V and V118I mutant infected in human TZM-bl cells assessed as reduction in relative luminescence units after 48 hrs by luciferase reporter gene assay; format: functional, organism-based; conditions: Human immunodeficiency virus 1, 6463-13, TZM-bl; procedure, shortened: as §1
MT4 = assay: Cytotoxicity activity against human MT4 by CellTiter-Glo luminescent cell viability assay; format: cell-based; procedure, shortened: as §2
[11] = test system: Human immunodeficiency virus 1; assay: Antiviral activity against […] infected in human TZM-bl cells assessed as reduction in relative luminescence units after 48 hrs by luciferase reporter gene assay; format: functional, organism-based; conditions: Human immunodeficiency virus 1, NL4-3, TZM-bl; procedure, shortened: as §1
HEK-293T = assay: Cytotoxicity activity against human 293T by CellTiter-Glo luminescent cell viability assay; format: cell-based; procedure, shortened: as §2
PBMC = assay: Cytotoxicity activity against human PBMC by CellTiter-Glo luminescent cell viability assay; format: cell-based; procedure, shortened: as §2
[12] = test system: Human immunodeficiency virus 1; assay: Antiviral activity against NRTI-resistant Human immunodeficiency virus 1 10076-4 harboring reverse transcriptase M41L, T215Y and M184V mutant infected in human TZM-bl cells assessed as reduction in relative luminescence units after 48 hrs by luciferase reporter gene assay; format: functional, organism-based; conditions: Human immunodeficiency virus 1, 10076-4, TZM-bl; procedure, shortened: as §1
[13] = Cytotoxicity activity against human TZM-bl by CellTiter-Glo luminescent cell viability assay; format: cell-based
Procedure, shortened: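 Viable TZM-bl cells (HeLa-derived) quantified by luminescent ATP read-out after exposure to compound, tested up to a top concentration of 140 μM. IC50 taken as the concentration that inhibits cell growth by 50%, averaged from at least three separate experiments.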

[14] = test system: Human immunodeficiency virus 1; assay: Antiviral activity against Human immunodeficiency virus 1 NL4-3 harboring reverse transcriptase K101E mutant infected in human TZM-bl cells assessed as reduction in relative luminescence units after 48 hrs by luciferase reporter gene assay; format: functional, organism-based; conditions: Human immunodeficiency virus 1, NL4-3, TZM-bl
[15] = test system: Human immunodeficiency virus 1; assay: Antiviral activity against NRTI-resistant Human immunodeficiency virus 1 35764-2 harboring reverse transcriptase V75I, F77L, F116Y and Q151M mutant infected in human TZM-bl cells assessed as reduction in relative luminescence units after 48 hrs by luciferase reporter gene assay; format: functional, organism-based; conditions: Human immunodeficiency virus 1, 35764-2, TZM-bl; procedure, shortened: as §1
[16] = test system: Human immunodeficiency virus 1; assay: Antiviral activity against NRTI-resistant Human immunodeficiency virus 1 1617-1 harboring reverse transcriptase K70G, M184V, T69K, V75I, F77L, F116Y and Q151M mutant infected in human TZM-bl cells assessed as reduction in relative luminescence units after 48 hrs by luciferase reporter gene assay; format: functional, organism-based; conditions: Human immunodeficiency virus 1, 1617-1, TZM-bl; procedure, shortened: as §1
[17] = test system: Human immunodeficiency virus 1; assay: Antiviral activity against NRTI-resistant Human immunodeficiency virus 1 7324-1 harboring reverse transcriptase M41L, D67N, K70R, T215F, K219E and T69N mutant infected in human TZM-bl cells assessed as reduction in relative luminescence units after 48 hrs by luciferase reporter gene assay; format: functional, organism-based; conditions: Human immunodeficiency virus 1, 7324-1, TZM-bl; procedure, shortened: as §1
[18] = test system: Human immunodeficiency virus 1; assay: Antiviral activity against Human immunodeficiency virus 1 NL4-3 infected in human TZM-bl cells assessed as reduction in relative luminescence units after 48 hrs by luciferase reporter gene assay; format: functional, organism-based; conditions: Human immunodeficiency virus 1, NL4-3, TZM-bl

`[N-]=[N+]=N[C@]1(CO)O[C@@H](n2ccc(N)nc2=O)[C@@H](F)[C@@H]1O` [RO-0622] gave an EC50 ([1]; mt2) of 0.3 nM.
In the case of `[N-]=[N+]=N[C@]1(CO)O[C@@H](n2ccc(N)nc2=O)[C@@H](F)[C@@H]1O`, the EC50 [2] is reported as > 40000 nM, the IC50 (HepG2) is reported as > 140000 nM and the EC50 [3] is reported as 0.735 nM. The EC50 [4] was > 40000 nM, the EC50 [5] was 0.11 nM and the IC50 [6] was 110 nM. The EC50 ([1]; mt2) was 0.13 nM, the EC50 [7] was > 40000 nM and the EC50 [8] was 0.525 nM. The EC50 [9] was 0.56 nM, the EC50 [10] was > 40000 nM and the IC50 (MT4) was 120 nM. For the same compound, the EC50 [11] was 0.318 nM, the IC50 (HEK-293T) was > 140000 nM and the IC50 (PBMC) was 150 nM. For the same compound, the EC50 [12] was > 40000 nM, the IC50 [13] was > 140000 nM and the EC50 [14] was 0.15 nM. The EC50 [15] was 0.42 nM, the EC50 [16] was 32.2 nM and the EC50 [17] was 0.595 nM. For the same compound, the EC50 [18] was 0.086 nM.
Compound `Cc1cn([C@H]2C[C@H](N=[N+]=[N-])[C@@H](CO)O2)c(=O)[nH]c1=O` [ZIDOVUDINE] has an EC50 ([1]; Human immunodeficiency virus 1, NL4-3, MT2, 48 h) of 47 nM.
